Data on 88 molecules can be found in PubChem BioAssay AID720702 (The Scripps Research Institute Molecular Screening Center, 2013).

Screen size: about 370,000 compounds; about 1,200 (0.32%) were called active. The sample holds actives, similar compounds and a random draw of the others, so the mix is not that of the screen. Values without a mark were called inactive.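 The calls were made as follows: active = inhibition above the mean of all tested compounds plus 3 SD, set per campaign (cut at about 25% in these data); inactive = the rest.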

The test deals with Tyrosyl-DNA phosphodiesterase 2 (Homo sapiens) (UniProt O95551). As to the kind of experiment: human TDP2 enzyme inhibitors, primary screen, biochemical, epi absorbance, recombinant enzyme (AID 720702).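 Also: 0% = DMSO with enzyme and 100% = buffer with substrate but no TDP2.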 The settings on record: recombinant TDP2, T5PNP hydrolysis, p-nitrophenol absorbance 415 nm; at 12.8 µM; active compounds read high. The method, boiled down: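 System – recombinant human TDP2 · Quantity – TDP2 enzyme at 120 nM final · Doses – single concentration, 12.8 µM nominal, with 1% DMSO · Incubation – 2 h at 37 °C · Measured by – epi absorbance of p-nitrophenol freed from T5PNP by hydrolysis · Read-out – % inhibition relative to enzyme-containing and enzyme-free wells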
Chain of Tyrosyl-DNA phosphodiesterase 2 (Homo sapiens) (O95551 whole entry, looked up): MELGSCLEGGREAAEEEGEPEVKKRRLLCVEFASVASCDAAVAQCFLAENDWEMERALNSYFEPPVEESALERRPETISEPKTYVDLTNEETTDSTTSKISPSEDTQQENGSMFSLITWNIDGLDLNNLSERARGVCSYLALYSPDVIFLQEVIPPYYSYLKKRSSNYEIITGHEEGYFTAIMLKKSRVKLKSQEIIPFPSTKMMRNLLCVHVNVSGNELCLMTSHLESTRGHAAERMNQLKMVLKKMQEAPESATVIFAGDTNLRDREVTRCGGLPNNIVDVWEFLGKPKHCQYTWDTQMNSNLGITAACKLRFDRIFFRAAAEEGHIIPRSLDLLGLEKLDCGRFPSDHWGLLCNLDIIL
What is called inhibition is the relative decrease from the control value, in per cent. Regarding `O=C(CN1C(=O)CSC1=O)N1CCCC(Nc2ccc(F)cc2)C1` (stereo not drawn), the inhibition was -8.75%.

As for `COc1ccc(C2C(C#N)=C(N)Oc3n[nH]c(C)c32)cc1CN1CCN(c2ccc(F)cc2)CC1` (stereo not drawn), the inhibition is 2.94%. Take `Cc1ccc(S(=O)(=O)NNC(=S)NC(C)(C)C)cc1`: the inhibition is 0.38%.

Regarding `CC1=NN(c2ccc(Cl)c(C(=O)O)c2)C(=O)/C1=C/c1ccc(-c2ccccc2[N+](=O)[O-])o1`, the inhibition is 36.1% (active). Under `CC1=C(C(=O)N(C(C)C)C(C)C)CC(CC(=O)NCCCCc2ccccc2)C(=O)N1CCC1=CCCCC1` (stereo not drawn) stands -5.04%; under `COc1ccc(-c2[nH][nH]c(=O)c2NC(=O)c2ccc([N+](=O)[O-])cc2)cc1`, 19.5%. On to `Nc1nc2n(n1)C(c1ccco1)CC(c1ccc(Cl)c(Cl)c1)N2` (stereo not drawn), for which the inhibition was -12.1%. The result for `COCCNC(=O)c1ccc(S(=O)(=O)c2ccc(Cl)cc2)c(NC(C)=O)c1` reads 27.5% (active); that for `Cc1nc([N+](=O)[O-])cn1CC(=O)Nc1ccc(Cl)cc1`, 7.84%. Under `COc1ccc(CCNC(=O)COc2ccc3c(c2)OCO3)cc1` stands -6.66%. Under `CC(=O)N(C1=C(Cl)C(=O)c2ccccc2C1=O)c1ccc(C(=O)O)cc1` stands 42.4% (active); under `O=C(CCl)N(Cc1cccc([N+](=O)[O-])c1)c1cccc(Cl)c1`, -6.43%; under `Cc1cc(C)c(S(=O)(=O)c2ccc(F)cc2C)c(=O)[nH]1`, 8.26%. As for `Cc1nc2c(C(=O)NCc3cccs3)cnn2c(C)c1Cc1ccc(F)cc1`, the inhibition was 6.37%.

With `CCN(CC)C(=O)[C@H]1C[C@H](CC(=O)NCC23CC4CC(CC(C4)C2)C3)C(=O)N2CCc3c([nH]c4cc(CCC(=O)N(C)C)ccc34)[C@]12C`, the inhibition is -4.89%. For `COP(=O)(O)CNC(=O)OCc1ccccc1`, the inhibition was -6.21%.

Consider `CCOc1c(Br)cc(/C=C2\C(=O)N(CCC#N)N=C2C)cc1OC`, for which the inhibition is 59.9% (active). Take `Cc1ccc(-c2nc(CS(=O)CC(=O)N3CCN(c4ncccn4)CC3)c(C)o2)cc1` (stereo not drawn): the inhibition was 0.23%. The result for `Cc1cc(C)c(OCCN2CC(C)OC(C)C2)c(Br)c1` (stereo not drawn) reads 30.7% (active); that for `N#C/C(C(=O)N1CCOCC1)=C1/SC(Cc2ccc(F)cc2)C(=O)N1c1ccccc1` (stereo not drawn), 2.43%; that for `CCOC(=O)c1cccc(NC(=O)CN(C)S(=O)(=O)c2ccc(-c3cocn3)s2)c1`, -8.94%.

Regarding `O=C1Nc2ccc([N+](=O)[O-])cc2C1=Nc1cccc(CO)c1`, the inhibition was 36.9% (active). The result for `COc1cccc(OC)c1CN(C)C(=O)c1cnccc1C(F)(F)F` reads -13.4%; that for `CCc1ccc(OCC(=O)OC(C)C(=O)NC2CC2)cc1` (stereo not drawn), -6.8%. The result for `Cc1ccc(C2=CCN(C)C(=O)N2c2ccc(Cl)cc2)cc1` reads 8.05%. Under `CCOC(=O)N1CCC(c2cc(=O)n(-c3ccccc3)[nH]2)CC1` stands 79.4% (active); under `COc1ccc([N+](=O)[O-])cc1C1NN=C(c2cccc3ccccc23)S1` (stereo not drawn), 3.04%; under `CCN(CC)CCCN=C(N)N`, 1.59%.

For the molecule `COc1ccc(S(=O)(=O)N2CCOCC2)c(C)c1C`, the inhibition was 0.48%.

As to `C=CCN1C(=O)[C@H](CC(=O)N2CCN(C(=O)OCC)CC2)[C@@]2(C(=O)OCC)CCCC=C12`, the inhibition is 4.51%. Under `COc1cc(NC(=O)COC(=O)c2cnc(C)cn2)c(C)cc1[N+](=O)[O-]` stands -5.59%; under `Cc1ccc(Cl)cc1NC(=O)CN1CCN(S(=O)(=O)N2CCOCC2)CC1`, 27.6% (active). Under `CCCc1c(C)nc2c(Br)cccc2c1Cl` stands 3.31%; under `Clc1ccc(C2=CSC3=Nc4cccc5cccc(c45)N23)cc1`, 65.8% (active). Under `CC[C@@H](CCC(=O)N(c1ccccc1)c1ccccc1)C1CC1` stands -0.32%; under `CCCOc1ccc(Oc2c(Cl)cnn(Cc3cccc4ccccc34)c2=O)cc1`, -7.56%; under `Cc1ccc(-n2c(COc3ccccc3)nnc2SCC(=O)Nc2ccc3c(c2)OCCO3)cc1`, -5.97%.

In the case of `CCCCN(C)C(=O)c1ccc2c(c1)N(CC)C(=O)c1ccccc1S2(=O)=O`, the inhibition is 7.54%. As for `CCCCCCCCCCCCCCCC(=O)OC/C=C(C)/C=C/C=C(C)/C=C/C1=C(C)CCCC1(C)C`, the inhibition was 2.56%. Under `COC(=O)[C@]12C[C@H](CC(=O)NCCc3ccccc3OC)C(=O)N(Cc3ccccc3)C1=C[C@H](C(C)C)O[C@@H]2C1CC1` stands -7.01%; under `O=C(CSc1nnc2c(n1)[nH]c1ccccc12)NC1CCCCC1`, -1.87%. Under `Cc1nc(CNc2ncnc3ccc(-c4ccc5c(c4)OCO5)cc23)cs1` stands 0.28%; under `O=C(COC(=O)Cc1c[nH]c2ccccc12)NCCc1ccccc1`, 24.9% (active); under `CCOc1ccc(Oc2c(Cl)cnn(-c3ccc(C)cc3)c2=O)cc1`, -6.6%. For `c1coc(CCNc2ncnc3ccc(-c4ccc5c(c4)OCO5)cc23)c1`, the inhibition is 0.8%.

In the case of `O=C(Nc1cc(F)cc(F)c1)OC1CCC12CCC(c1ccccc1)CC2` (stereo not drawn), the inhibition was 3%. The result for `COCCn1nnnc1C(c1ccccc1Cl)N1CCN(c2ccccc2OC)CC1` (stereo not drawn) reads -10.8%; that for `CC(C)(C)N(Cc1ccccc1)C(=O)COC(=O)CCc1c[nH]c2ccccc12`, -14.4%. On to `CCOc1ccc(N(CC(=O)Nc2c(C)n(C)n(-c3ccccc3)c2=O)S(=O)(=O)c2ccc(Cl)s2)cc1`, for which the inhibition was -6.34%. The result for `O=C1C2C3C=CC(C4CC34)C2C(=O)N1/N=C/c1ccc(-c2ccccc2[N+](=O)[O-])o1` (stereo not drawn) reads 11.7%; that for `CC(C)c1ccc(S(=O)(=O)N2CCC3(CC2)OCCO3)cc1`, 3.95%.

`N#C/C(C(=S)Nc1ccccc1)=C1/NN=C(N2CCOCC2)N1c1ccccc1`: the inhibition was 10.7%.

`COc1ccc(C2CC=C(C(=O)O)C(c3ccccc3F)N2S(=O)(=O)c2ccc(C)cc2)cc1OC` (stereo not drawn): the inhibition was -4.62%.

As for `COc1ccc(-n2c(SCC(=O)Nc3ccc4c(c3)OCCO4)nnc2-c2ccc(Cl)cc2)cc1`, the inhibition is -7.72%. Regarding `COc1ccc2c(c1)C(C)=CC(C)(C)N2C(=O)Nc1ccccc1`, the inhibition is 41.9% (active).

Take `CC(C)Cn1c(N)c(C(=O)NCc2cccs2)c2nc3ccccc3nc21`: the inhibition was 62.4% (active). Under `COc1ccc2c(c1)C(C)=CC(C)(C)N2C(=O)CNCc1ccc2c(c1)OCO2` stands 4.77%. Take `Cc1ccc(C)c(CN2CCC(CNC(=O)C3CCCN(c4ncnc5c4nc4n5CCCCC4)C3)CC2)c1` (stereo not drawn): the inhibition was -0.02%. Under `CC(=O)CCS(=O)(=O)c1ccc(C)c(C)c1` stands -9.65%; under `COc1ccc(-c2csc(Nc3ccc(O)cc3)n2)cc1`, 26.4% (active).

Take `Nc1ccc2nn(-c3ccc(Cl)cc3)nc2c1`: the inhibition was 30.9% (active). `O=C(CN1CCN(c2cccc(Cl)c2)CC1)Nc1ccc(S(=O)(=O)N2CCOCC2)cc1`: the inhibition is -4.18%. Consider `O=C(NC1CCC1)c1ccc(C#CC2CC2)cn1`, for which the inhibition was 4.08%.

On to `COC1=C[C@H](C(=O)NCCNC(C)=O)[C@H](C)[C@@H](c2ccccc2)CC1=O`, for which the inhibition is 6.52%. Under `COc1ccc(/C=C2/C(=O)N(c3ccccc3)N=C2C)c(OC)c1` stands 3.07%; under `CCN(CC)CCN1C(=O)C2C(C(=O)Nc3ccc(Br)cc3)C3C=CC2(O3)C1C(=O)NC1CCCCC1` (stereo not drawn), 27.5% (active). Under `COC(=O)[C@]12C[C@H](CC(=O)NCc3cccs3)C(=O)N(CCc3ccc(OC)c(OC)c3)C1=C[C@H](C(C)C)O[C@@H]2C1CC1` stands 3.66%; under `CCOC(=O)c1ccc(NC(=O)C2CC(=O)Nc3nc4ccccc4n32)cc1` (stereo not drawn), -14.1%.

As for `Cc1cc2nc3c(=O)[nH]c(=O)nc-3n(C[C@H](O)[C@H](O)[C@H](O)CO)c2cc1C`, the inhibition is 3.4%. With `O=C(COC(=O)CCc1c[nH]c2ccccc12)Nc1cccc(Cl)c1`, the inhibition was 9.41%. The result for `O=S(=O)(Nc1ccc(O)c2ccccc12)c1ccc(OC(F)(F)F)cc1` reads 46.3% (active); that for `CCOC(=O)c1c(C)n(C)c2ccc(OC)c(NS(=O)(=O)CC)c12`, -7.66%. For the molecule `COCCNc1nnc(SCC(=O)NNC(=O)c2ccco2)s1`, the inhibition is 5.04%.

Consider `C=CCN=C1NC(c2ccccc2)C(C(=O)OC)=C(C)N1Cc1ccc(C(F)(F)F)cc1` (stereo not drawn), for which the inhibition was -7.84%. The result for `CCOC(=O)c1ccc(NC2Nc3cc(C)nn3S2)cc1` (stereo not drawn) reads 26.6% (active). For `CC1CCN(c2ccc(C(=O)O)cc2NS(=O)(=O)c2ccc(Br)s2)CC1`, the inhibition is 4.53%. As for `COc1cc(CCC(=O)OCC(=O)Nc2cccc(S(N)(=O)=O)c2)cc(OC)c1OC`, the inhibition is -0.17%.

`COc1ccccc1C1CC(=O)n2c(nc(-c3ccccc3)c2-c2ccccc2)S1` (stereo not drawn): the inhibition was -1.89%. Under `Cc1cc(S(=O)(=O)NC2CCCCC2)ccc1OCC(=O)NCc1cccnc1` stands -6.47%; under `CCc1cc(=O)oc2cc(OCC(=O)N3CCCc4ccccc43)ccc12`, 6.19%; under `COc1ccc(S[C@]2(C(=O)N(C)C)CC(=O)N(c3ccc(OC)cc3)[C@@H]2c2ccc(OC)cc2)cc1`, -13.2%. The result for `CCOC(=O)c1ccc(Nc2cc3ccccc3c(=O)[nH]2)cc1` reads 44.6% (active); that for `CC1=C2C(=O)OC(c3ccoc3)C2(C)CCC1` (stereo not drawn), -14.5%. The result for `NC(=O)c1ccsc1NC(=O)COC(=O)COc1ccc(C=O)cc1` reads 2.52%.

For the molecule `N#Cc1c(N2CCCCC2)nc(N)c2c(N)nc(SCC(=O)O)cc12`, the inhibition is 7.63%. Under `COC(=O)[C@]12C[C@H](CC(=O)N3CCOCC3)C(=O)N(Cc3ccc(Cl)cc3Cl)C1=C[C@H](COCc1ccccc1)O[C@@H]2C` stands 12.9%; under `CN(C)c1ccc(N/C=C/C(=O)C(F)(F)F)cc1`, 40.7% (active); under `CSc1ccccc1OCc1cc(C(=O)N(C)CCc2c(C)n[nH]c2C)no1`, 6.82%.
